Here are results for 4 compounds from paper PMC5516890 (Bioconjugate chemistry, 2016).

Data set [1] addresses T1, PSMA (Homo sapiens, UniProt Q04609). The following applies: for comparison; cited from earlier work.
Data set [2] concerns the target T1, PSMA. Kind of data set: PSMA inhibition assay. The note with it: LNCaP cell lysates, 4 μM NAAG. The class given is biochemical. An outline of the steps:
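PSMA source: LNCaP cell lysate. Test compound (0.01 nM–100 μM) incubated with 4 μM NAAG, 37 °C, 2 h. Released glutamate detected with Amplex Red glutamic acid working solution, 37 °C, 60 min; fluorescence ex 490/em 642 nm. IC50 from semilog inhibition curves, then Ki by Cheng–Prusoff. Triplicates; whole inhibition study repeated at least once.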

A short description of data set [3]: Octanol-water partition coefficient. The class given is physicochemical. The note with it: pH 7.4.
In a further data set the test system is kidneys. Kind of data set: Radiation dosimetry. The class given is in vivo, NOD-SCID mice.
Data set [4] deals with PSMA^+ PC3 PIP and PSMA^− PC3 flu xenografts. Kind of data set: Small animal PET imaging. The format is in vivo, NOD-SCID mice. An outline of the steps: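 Male NOD-SCID mice given 1 × 106 PSMA+ PC3 PIP and PSMA− PC3 flu cells s.c. in opposite flanks, cells trypsinized at 80–90% confluence into HBSS. Imaged at 3–5 mm tumors after i.v. 0.36 mCi (13.3 MBq) radiotracer in 0.2 mL PBS under isoflurane/oxygen. PET/CT at 30, 60, 120 min; 10 min per bed, 20 min total; 250–700 keV; FORE/2D-OSEM, decay/dead-time/scatter corrected.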

Molecules are shown by their SMILES. Where two headings read alike, the source gives them in different places.

T1 sequence (Q04609 whole entry): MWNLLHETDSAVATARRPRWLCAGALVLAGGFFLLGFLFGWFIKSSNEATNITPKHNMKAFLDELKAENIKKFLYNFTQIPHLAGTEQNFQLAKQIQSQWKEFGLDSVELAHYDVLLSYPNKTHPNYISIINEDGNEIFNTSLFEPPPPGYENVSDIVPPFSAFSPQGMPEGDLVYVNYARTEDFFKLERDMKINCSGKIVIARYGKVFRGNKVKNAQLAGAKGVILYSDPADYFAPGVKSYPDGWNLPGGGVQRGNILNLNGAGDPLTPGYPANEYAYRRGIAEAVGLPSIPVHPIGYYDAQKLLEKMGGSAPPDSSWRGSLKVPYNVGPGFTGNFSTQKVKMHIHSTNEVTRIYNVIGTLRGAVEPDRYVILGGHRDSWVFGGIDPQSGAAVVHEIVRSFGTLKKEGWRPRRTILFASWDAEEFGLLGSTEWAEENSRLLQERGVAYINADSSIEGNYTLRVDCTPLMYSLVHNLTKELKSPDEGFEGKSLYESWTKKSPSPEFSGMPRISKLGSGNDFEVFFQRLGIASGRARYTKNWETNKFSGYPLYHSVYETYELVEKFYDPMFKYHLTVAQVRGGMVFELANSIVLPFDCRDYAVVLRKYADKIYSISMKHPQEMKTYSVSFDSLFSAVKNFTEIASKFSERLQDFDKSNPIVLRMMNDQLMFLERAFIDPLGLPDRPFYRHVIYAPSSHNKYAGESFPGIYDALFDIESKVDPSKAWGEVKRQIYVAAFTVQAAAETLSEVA

Turning to `O=C(O)CCC(NC(=O)NC(CCCCNC(=O)c1ccc(F)cc1)C(=O)O)C(=O)O` (stereo not shown) [DCFBzL], the Ki at PSMA [1] is 0.00019 µM.
Consider `O=C(O)CCC(NC(=O)NC(CCCCNC(=O)CCc1cn(CCF)nn1)C(=O)O)C(=O)O` (stereo not shown) [YC-88, 2-[3-(1-Carboxy-5-{3-[1-(2-fluoroethyl)-1 H-1,2,3-tria-zol-yl]propanamido}pentyl)ureido]pentanedioic Acid], for which the Ki on PSMA [2] (37 °C, 2 h, Cheng–Prusoff conversion) is 0.0129 µM; at PSMA [2] (read-out: Ki 95% confidence intervals) it was 0.0087 to 0.0191 µM.
Turning to `O=C(O)CCC(NC(=O)NC(CCCCNC(=O)c1ccc([18F])nc1)C(=O)O)C(=O)O` (stereo not shown) [[^18F]DCFPyL, 2-(3-{1-carboxy-5-[(6-[^18F]fluoropyridine-3-carbonyl)-amino]-pentyl}-ureido)-pentanedioic acid, reference compound], in data set [3], the logP was -3.27. In the data set on kidneys (male, NOD-SCID, mouse, in vivo), the AUC stood at 340.74 % ID/g-h and the biological half-life is 1.20 h.
In turn, `O=C(O)CCC(NC(=O)NC(CCCCNC(=O)CCc1cn(CC[18F])nn1)C(=O)O)C(=O)O` (stereo not shown) [[^18F]YC-88, 2-[3-(1-carboxy-5-{3-[1-(2-[^18F]fluoroethyl)-1H-1,2,3-triazol-yl]propanamido}pentyl)ureido]-pentanedioic acid] yielded a logP in data set [3] (1-octanol and PBS) of −3.91. In the data set with kidneys (kidneys), the AUC is given as 70.7 % ID/g-h; the “AUC ratio (agent/YC-88)” value turned out to be 1; the “kidney absorbed dose, decrease compared to [^18F]DCFPyL” value is reported as roughly 5 fold. The same compound yielded a biological half-life in the data set on kidneys (kidneys, single exponential fit of % ID/g data) of 1.52 h. Besides, in data set [4] (30, 60, 120 min postinjection), the “uptake in normal tissues on PET images” value is listed as “extremely low uptake”. For the same compound, in data set [4] (as early as 30 min postinjection, 0.36 mCi i.v.), the “PSMA^+ PC3 PIP tumor uptake on PET images” value was “Intense”.

One may read the Ki as a measure of affinity in units of concentration, obtained from inhibition or displacement. In general, logP refers to a log measure of how a compound divides between an organic and an aqueous phase.
